Results taken from ChEMBL document CHEMBL4017524, “A Novel Arylurea Fatty Acid That Targets the Mitochondrion and Depletes Cardiolipin To Promote Killing of Breast Cancer Cells” (J Med Chem, 2017).
Active and inactive are the calls of the source.

Key:
[1] = tested on: MDA-MB-231; test: Induction of apoptosis in human MDA-MB-231 cells assessed as mitochondrial membrane disruption at 10 uM after 6 hrs by JC-1/Hoechst 33342 staining based fluorescence microscopic assay; format: functional, cell-based
How it was run: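 Treatment with 10 µM or DMSO for 6 h. Cells were washed twice with serum-free medium, then incubated with JC-1 in serum-free medium at 37°C for 20 min. Hoechst 33342 nuclear counterstain, then fluorescence microscopy of green monomers versus red aggregates.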

[2] = tested on: MDA-MB-231; test: Cytotoxicity against human MDA-MB-231 cells assessed as decrease in ATP production at 10 uM after 24 to 48 hrs by CellTiter-Glo luminescent assay; format: functional, cell-based
[3] = tested on: MDA-MB-231; test: Induction of apoptosis in human MDA-MB-231 cells assessed as mitochondrial membrane disruption by measuring red to green fluorescence ratio at 10 uM after 24 hrs by JC-1 staining based microscopic method relative to control; format: functional
How it was run: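 Cells exposed for 24 h at 10 µM, then stained with the cationic dye JC-1. Red (aggregate, intact inner membrane) to green (monomer) fluorescence ratio expressed relative to DMSO control. Mean±SEM of three experiments.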

[4] = tested on: MDA-MB-231; test: Induction of apoptosis in human MDA-MB-231 cells assessed as increase in caspases 3/7 activity at 10 uM after 48 hrs by Caspase-Glo assay; format: functional, cell-based
[5] = tested on: MDA-MB-231; test: Induction of apoptosis in human MDA-MB-231 cells at 10 uM after 48 hrs by annexin VFITC/7AAD staining based flow cytometry; format: functional, cell-based
How it was run: (§1)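 Annexin V-FITC/7AAD flow cytometry of cells after 48 h at 10 µM. Quadrants: E4 annexin V only (early apoptotic), E2 dual-stained (late apoptotic), E1 7AAD only, E3 unstained (viable). Compared with DMSO control. Mean±SEM from three experiments.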

[6] = tested on: MDA-MB-231; test: Cytotoxicity against human MDA-MB-231 cells assessed as decrease in cell viability at 40 uM after 48 hrs by crystal violet staining based assay; format: functional
[7] = tested on: MDA-MB-231; test: Cell cycle arrest in human MDA-MB-231 cells at 10 uM after 24 hrs by propidium iodide staining based flow cytometric analysis
[8] = tested on: MDA-MB-231; test: Cytotoxicity against human MDA-MB-231 cells assessed as decrease in cell adherence at 40 uM after 48 hrs by crystal violet staining based assay; format: functional
[9] = tested on: MDA-MB-468; test: Cytotoxicity against human MDA-MB-468 cells assessed as decrease in ATP production at 10 uM up to 72 hrs by CellTiter-Glo luminescent assay; format: functional, cell-based
[10] = tested on: MCF-10A; test: Cytotoxicity against human MCF10A cells assessed as decrease in ATP production at 10 to 20 uM after 48 hrs by CellTiter-Glo luminescent assay; format: cell-based
[11] = tested on: MDA-MB-231; test: Induction of apoptosis in human MDA-MB-231 cells assessed as necrotic cells at 10 uM after 48 hrs by annexin VFITC/7AAD staining based flow cytometry (reference value: 1.5 +/- 0.2%); format: functional; how it was run: as §1
[12] = tested on: T47D; test: Induction of apoptosis in human T47D cells assessed as increase in caspases 3/7 activity at 10 uM after 48 hrs by Caspase-Glo assay; format: functional, cell-based
[13] = tested on: Mus musculus; test: Toxicity in Balb/c nude mouse assessed as change in body weight at 2.5 to 40 mg/kg, ip qd for 5 days; format: organism-based; conditions: in vivo, 120 h
How it was run: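 Balb/c mice given 2.5-40 mg/kg intraperitoneally for 5 days. Weight gain and other signs of toxicity were monitored.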

[14] = tested on: MDA-MB-231; test: Antitumor activity against human MDA-MB-231 cells xenografted in Balb/c nu/nu mouse assessed as decrease in Ki67 biomarkers at 2.5 to 40 mg/kg, ip qd administered 6 days per week for 32 to 38 days by […] immunohistochemical analysis; format: functional, organism-based
How it was run: (§2)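 Female nu/nu mice, 7 weeks old, n=5-8 per group. Each received 4x10⁵ cells in 100 µl by subcutaneous injection into the 4th mammary fat pad. Intraperitoneal dosing at graded doses. Body weights and tumour sizes were measured. Isolated tumour sections were stained for TUNEL (apoptosis) and Ki67 (proliferation), with DAPI nuclear stain.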

[15] = tested on: MDA-MB-231; test: Cytotoxicity against human MDA-MB-231 cells assessed as ATP production at 10 uM after 24 hrs by CellTiter-Glo luminescent assay relative to control; format: functional
How it was run: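 MDA-MB-231 cells exposed to 10 µM for 24 h, then ATP formation measured and expressed relative to DMSO-treated control. Basal ATP per 7.5 x 10⁴ cells was recorded at 24 h. Mean±SEM from three separate experiments.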

[16] = tested on: MDA-MB-231; test: Cell cycle arrest in human MDA-MB-231 cells assessed as accumulation at sub-G1 phase at 10 uM after 24 hrs by propidium iodide staining based flow cytometric analysis (reference value: 1.4 +/- 0.03%); format: functional
[17] = tested on: MDA-MB-231; test: Induction of reactive oxygen species in human MDA-MB-231 cells after 2 to 6 hrs by 2',7'-dichlorofluorescin dye based flow cytometric analysis; format: functional, cell-based
How it was run: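 Pro-oxidant stress followed by flow cytometry using 2',7'-dichlorofluorescin diacetate after 2-6 h of treatment in MDA-MB-231 cells.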

[18] = tested on: MDA-MB-231; test: Induction of apoptosis in human MDA-MB-231 cells assessed as late apoptotic cells at 10 uM after 48 hrs by annexin VFITC/7AAD staining based flow cytometry (reference value: 5.9 +/- 0.9%); format: functional; how it was run: as §1
[19] = tested on: MDA-MB-231; test: Induction of apoptosis in human MDA-MB-231 cells assessed as early apoptotic cells at 10 uM after 48 hrs by annexin VFITC/7AAD staining based flow cytometry (reference value: 6.6 +/- 1.4%); format: functional; how it was run: as §1
[20] = tested on: MDA-MB-468; test: Induction of apoptosis in human MDA-MB-468 cells assessed as increase in caspases 3/7 activity at 10 uM after 48 hrs by Caspase-Glo assay; format: functional, cell-based
[21] = tested on: MDA-MB-231; test: Induction of apoptosis in human MDA-MB-231 cells assessed as viable cells at 10 uM after 48 hrs by annexin VFITC/7AAD staining based flow cytometry (reference value: 86.2 +/- 2.3%); format: functional; conditions: MDA-MB-231, 48 h, read-out: Activity; how it was run: as §1
[22] = tested on: MDA-MB-231; test: Antitumor activity against human MDA-MB-231 cells xenografted in Balb/c nu/nu mouse assessed as TUNEL positive cells at 2.5 to 40 mg/kg, ip qd administered 6 days per week for 32 to 38 days; format: functional, organism-based; how it was run: as §2
[23] = tested on: MDA-MB-231; test: Cell cycle arrest in human MDA-MB-231 cells assessed as decrease in accumulation of G2M phase at 10 uM after 24 hrs by propidium iodide staining based flow cytometric analysis; format: functional
[24] = tested on: MDA-MB-231; test: Cell cycle arrest in human MDA-MB-231 cells assessed as decrease in accumulation of G0G1 phase at 10 uM after 24 hrs by propidium iodide staining based flow cytometric analysis; format: functional
[25] = tested on: MDA-MB-231; test: Induction of mitochondrial membrane disruption in human MDA-MB-231 cells assessed as mitochondrial cardiolipin level at 14 uM after 24 hrs relative to control; format: functional
[26] = tested on: T47D; test: Cytotoxicity against human T47D cells assessed as decrease in ATP production at 10 uM up to 72 hrs by CellTiter-Glo luminescent assay; format: functional, cell-based
[27] = tested on: MDA-MB-231; test: Cytotoxicity against human MDA-MB-231 cells assessed as ATP production at 10 uM after 48 hrs by CellTiter-Glo luminescent assay relative to control; format: functional
[28] = tested on: MDA-MB-231; test: Cytotoxicity against human MDA-MB-231 cells assessed as decrease in cell viability at 40 uM after 48 hrs in presence of alpha-tocopherol by crystal violet staining based assay; format: functional
[29] = tested on: MCF7; test: Induction of apoptosis in human MCF7 cells assessed as increase in caspases 3/7 activity at 10 uM after 48 hrs by Caspase-Glo assay; format: functional, cell-based
[30] = tested on: MDA-MB-231; test: Induction of apoptosis in human MDA-MB-231 cells assessed as increase in caspases 3/7 activity at 10 uM after 24 hrs by Caspase-Glo assay relative to control; format: functional
How it was run: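 Executioner caspase-3/7 activity read after 24 h exposure at 10 µM and expressed relative to DMSO-treated control. Basal activity per 7.5 x 10⁴ cells was recorded. Mean±SEM of three separate experiments.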

[31] = tested on: MDA-MB-231; test: Antitumor activity against human MDA-MB-231 cells xenografted in ip dosed Balb/c nu/nu mouse assessed as decrease in tumor volume administered once daily 6 days per week for 32 to 38 days; format: functional, organism-based; how it was run: as §2
[32] = tested on: MDA-MB-231; test: Induction of apoptosis in human MDA-MB-231 cells assessed as plasma membrane phospholipid phosphatidylcholine level per 1.05 X 10^7 cells at 14 uM after 24 hrs (reference value: 91 +/- 9 ug); format: functional
[33] = tested on: MDA-MB-231; test: Induction of mitochondrial membrane disruption in human MDA-MB-231 cells assessed as mitochondrial cardiolipin level at 14 uM after 24 hrs in presence of oleic acid; format: functional, cell-based
[34] = tested on: MDA-MB-231; test: Induction of mitochondrial membrane disruption in human MDA-MB-231 cells assessed as mitochondrial phosphatidylglycerol level at 14 uM after 24 hrs relative to control; format: functional
[35] = tested on: MDA-MB-231; test: Induction of mitochondrial membrane disruption in human MDA-MB-231 cells assessed as mitochondrial phosphatidylglycerol level at 14 uM after 24 hrs in presence of oleic acid; format: functional, cell-based
[36] = tested on: MDA-MB-231; test: Cell cycle arrest in human MDA-MB-231 cells assessed as decrease in accumulation of S phase at 10 uM after 24 hrs by propidium iodide staining based flow cytometric analysis; format: functional
[37] = tested on: MDA-MB-231; test: Cytotoxicity against human MDA-MB-231 cells assessed as decrease in ATP production at 10 uM after 24 hrs in presence of mitochondrial permeability transition pore inhibitor cyclosporin A by CellTiter-Glo luminescent assay; format: functional, cell-based
How it was run: (§3)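 ATP formation read in MDA-MB-231 cells co-treated with BAPTA-AM (5 or 25 µM) or with cyclosporin A (10 or 20 µM).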

[38] = tested on: MDA-MB-231; test: Cytotoxicity against human MDA-MB-231 cells assessed as decrease in ATP production at 10 uM after 24 hrs in presence of Ca2+ chelator BAPTA-AM by CellTiter-Glo luminescent assay; format: functional, cell-based; how it was run: as §3
[39] = tested on: MCF7; test: Cytotoxicity against human MCF7 cells assessed as decrease in ATP production at 10 uM up to 72 hrs by CellTiter-Glo luminescent assay; format: functional, cell-based

CNC(=O)c1cc(Oc2ccc(NC(=O)Nc3ccc(Cl)c(C(F)(F)F)c3)cc2)ccn1
active: Activity [1]

CC(C)(C)c1ccc(NC(=O)NCCCCCCCCCCCCCCCC(=O)O)cc1
inactive: Activity [2] | Activity [3]

O=C(O)CCCCCCCCCCCCCCCNC(=O)Nc1ccc(F)cc1
inactive: Activity [2] | Activity [3]

O=C(O)CCCCCCCCCCCCCCCNC(=O)Nc1ccc(I)cc1
inactive: Activity [2] | Activity [3]

Cc1ccc(NC(=O)NCCCCCCCCCCCCCCCC(=O)O)cc1
inactive: Activity [2] | Activity [3]

COc1ccc(NC(=O)NCCCCCCCCCCCCCCCC(=O)O)cc1
inactive: Activity [2] | Activity [3]

O=C(O)CCCCCCCCCCCCCCCNC(=O)Nc1ccccc1
inactive: Activity [2] | Activity [4] | Activity [5] | Activity [6] | Activity [7] | Activity [8] | Activity [3]

O=C(O)CCCCCCCCCCCCCCCNC(=O)Nc1ccc(Cl)c(C(F)(F)F)c1
88 µg: Activity [32]
active: Activity [9] | Activity [12] | Activity [14] | Activity [22] | Activity [23] | Activity [24] | Activity [6] | Activity [26] | Activity [28] | Activity [31] Dose-dependent effect | Activity [1] | Activity [8] | Activity [36] | Activity [37] | Activity [38] | Activity [39]
72%: Activity [15]
5.9%: Activity [11]
32%: Activity [3]
20%: Activity [16] | Activity [18]
30%: Activity [27]
inactive: Activity [17] | Activity [20] | Activity [29] | Activity [33] | Activity [35]
11%: Activity [19]
Non-Toxic: Activity [10] | Activity [13]
61%: Activity [25] | Activity [34]
203%: Activity [30]
62.4%: viability at 10 µM [21]

CCNC(=O)NCCCCCCCCCCCCCCCC(=O)O
inactive: Activity [2] | Activity [5] | Activity [25] | Activity [7] | Activity [3]

O=C(O)CCCCCCCCCCCCCCCNC(=O)Nc1ccc(Cl)cc1
inactive: Activity [2] | Activity [3]

Cc1cc(NC(=O)NCCCCCCCCCCCCCCCC(=O)O)ccc1Cl
inactive: Activity [2] | Activity [4] | Activity [6] | Activity [8] | Activity [3]

O=C(O)CCCCCCCCCCCCCCCNC(=O)Nc1ccc(Cl)c(Cl)c1
inactive: Activity [2] | Activity [4] | Activity [5] | Activity [6] | Activity [7] | Activity [8] | Activity [3]
